Reference: ChEMBL document CHEMBL5303300, “EUbOPEN Chemogenomics Library - Multiplex” (2023)
Several values for one entry are separate records, joined by “and”; a condition that tells them apart may be missing. Equal entries are not always repeated.

System: Fibroblast
Assay: Multiplex assay against human fibroblast
Format: toxicity, cell-based
Conditions: number of replicates 2
How it was run: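 Four dyes were applied at seeding to live cells: Hoechst33342, BioTracker Green Microtubule Cytoskeleton Dye, MitoTracker Red and Annexin V Alexa Fluor 680. Imaging after compound addition used a CQ1 microscope at 37°C and 5% CO2. CellPathfinder machine-learning gating then sorted cells into Hoechst high-intensity objects or normal cells, normal cells into healthy, pyknosed or fragmented nuclei, and pyknosed cells into mitotic or apoptotic, with tubulin, mitochondrial-mass and membrane-permeability phenotypes given as per cents of healthy-nucleus cells.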

[1] = 12 h, 1 µM, compound concentration 1 uM
[2] = 12 h, 10 µM, compound concentration 10 uM
[3] = 24 h, 1 µM, compound concentration 1 uM
[4] = 24 h, 10 µM, compound concentration 10 uM
[5] = 48 h, 1 µM, compound concentration 1 uM
[6] = 48 h, 10 µM, compound concentration 10 uM

SMILES: CN(C)C/C=C/C(=O)Nc1ccc(C(=O)Nc2cccc(Nc3ncc(Cl)c(-c4c[nH]c5ccccc45)n3)c2)cc1
- Population Apoptotic (%) [1]: 47% and 41%
- Population Fragmented Nuclei (%) [1]: 6% and 9%
- Population Healthy Nuclei (%) [1]: 61% and 63%
- Population Hoechst High Intensity Objects (%) [1]: 0%
- Population Membrane Permeable-Phenotype (%) [1]: 6%
- Population Mitochondria Different-Phenotype (%) [1]: 9% and 8%
- Population Mitotic Cells (%) [1]: 52% and 58%
- Population Normal (%) [1]: 99%
- Population Pyknosed Nuclei (%) [1]: 32% and 26%
- Population Tubulin-Different-Phenotype (%) [1]: 29% and 25%
- Total Cell Count [1]: 144 and 155
- Population Apoptotic (%) [2]: 50% and 66%
- Population Fragmented Nuclei (%) [2]: 21% and 12%
- Population Healthy Nuclei (%) [2]: 41% and 42%
- Population Hoechst High Intensity Objects (%) [2]: 0%
- Population Membrane Permeable-Phenotype (%) [2]: 21% and 22%
- Population Mitochondria Different-Phenotype (%) [2]: 10% and 4%
- Population Mitotic Cells (%) [2]: 50% and 33%
- Population Normal (%) [2]: 99%
- Population Pyknosed Nuclei (%) [2]: 36% and 44%
- Population Tubulin-Different-Phenotype (%) [2]: 77% and 63%
- Total Cell Count [2]: 180 and 169
- Population Apoptotic (%) [3]: 62% and 51%
- Population Fragmented Nuclei (%) [3]: 12% and 10%
- Population Healthy Nuclei (%) [3]: 54% and 55%
- Population Hoechst High Intensity Objects (%) [3]: 0%
- Population Membrane Permeable-Phenotype (%) [3]: 13% and 5%
- Population Mitochondria Different-Phenotype (%) [3]: 12% and 11%
- Population Mitotic Cells (%) [3]: 37% and 48%
- Population Normal (%) [3]: 100%
- Population Pyknosed Nuclei (%) [3]: 32% and 35%
- Population Tubulin-Different-Phenotype (%) [3]: 37% and 33%
- Total Cell Count [3]: 132 and 140
- Population Apoptotic (%) [4]: 79% and 84%
- Population Fragmented Nuclei (%) [4]: 12% and 22%
- Population Healthy Nuclei (%) [4]: 31%
- Population Hoechst High Intensity Objects (%) [4]: 1% and 0%
- Population Membrane Permeable-Phenotype (%) [4]: 23% and 16%
- Population Mitotic Cells (%) [4]: 20% and 15%
- Population Normal (%) [4]: 98% and 99%
- Population Pyknosed Nuclei (%) [4]: 55% and 46%
- Population Tubulin-Different-Phenotype (%) [4]: 50% and 74%
- Total Cell Count [4]: 167 and 178
- Population Apoptotic (%) [5]: 72% and 74%
- Population Fragmented Nuclei (%) [5]: 15%
- Population Healthy Nuclei (%) [5]: 55% and 50%
- Population Hoechst High Intensity Objects (%) [5]: 0%
- Population Membrane Permeable-Phenotype (%) [5]: 11% and 5%
- Population Mitochondria Different-Phenotype (%) [5]: 7% and 8%
- Population Mitotic Cells (%) [5]: 27% and 25%
- Population Normal (%) [5]: 100%
- Population Pyknosed Nuclei (%) [5]: 29% and 34%
- Population Tubulin-Different-Phenotype (%) [5]: 39% and 26%
- Total Cell Count [5]: 124 and 149
- Population Apoptotic (%) [6]: 93%
- Population Fragmented Nuclei (%) [6]: 32% and 24%
- Population Healthy Nuclei (%) [6]: 20% and 19%
- Population Hoechst High Intensity Objects (%) [6]: 2% and 0%
- Population Membrane Permeable-Phenotype (%) [6]: 25% and 18%
- Population Mitochondria Different-Phenotype (%) [6]: 6% and 5%
- Population Mitotic Cells (%) [6]: 6%
- Population Normal (%) [6]: 97% and 99%
- Population Pyknosed Nuclei (%) [6]: 46% and 56%
- Population Tubulin-Different-Phenotype (%) [6]: 65% and 68%
- Total Cell Count [6]: 220 and 196

SMILES: COc1cccc(Cn2cc(C(=O)Nc3ccc(C)c(S(=O)(=O)N4CCOCC4)c3)c(-c3ccc(C)cc3)n2)c1
- Population Apoptotic (%) [1]: 48% and 37%
- Population Fragmented Nuclei (%) [1]: 7% and 6%
- Population Healthy Nuclei (%) [1]: 65% and 67%
- Population Hoechst High Intensity Objects (%) [1]: 0% and 1%
- Population Membrane Permeable-Phenotype (%) [1]: 13% and 10%
- Population Mitochondria Different-Phenotype (%) [1]: 2% and 3%
- Population Mitotic Cells (%) [1]: 51% and 62%
- Population Normal (%) [1]: 100% and 98%
- Population Pyknosed Nuclei (%) [1]: 26% and 27%
- Population Tubulin-Different-Phenotype (%) [1]: 44% and 39%
- Total Cell Count [1]: 152 and 203
- Population Apoptotic (%) [2]: 39% and 45%
- Population Fragmented Nuclei (%) [2]: 6% and 7%
- Population Healthy Nuclei (%) [2]: 63% and 53%
- Population Hoechst High Intensity Objects (%) [2]: 0% and 1%
- Population Membrane Permeable-Phenotype (%) [2]: 21% and 28%
- Population Mitochondria Different-Phenotype (%) [2]: 2% and 1%
- Population Mitotic Cells (%) [2]: 60% and 54%
- Population Normal (%) [2]: 100% and 98%
- Population Pyknosed Nuclei (%) [2]: 29% and 38%
- Population Tubulin-Different-Phenotype (%) [2]: 93% and 85%
- Total Cell Count [2]: 191 and 229
- Population Apoptotic (%) [3]: 57% and 42%
- Population Fragmented Nuclei (%) [3]: 9% and 10%
- Population Healthy Nuclei (%) [3]: 64% and 59%
- Population Hoechst High Intensity Objects (%) [3]: 0%
- Population Membrane Permeable-Phenotype (%) [3]: 13% and 9%
- Population Mitochondria Different-Phenotype (%) [3]: 1% and 3%
- Population Mitotic Cells (%) [3]: 42% and 57%
- Population Normal (%) [3]: 100%
- Population Pyknosed Nuclei (%) [3]: 25% and 30%
- Population Tubulin-Different-Phenotype (%) [3]: 44% and 38%
- Total Cell Count [3]: 162 and 205
- Population Apoptotic (%) [4]: 66% and 67%
- Population Fragmented Nuclei (%) [4]: 9%
- Population Healthy Nuclei (%) [4]: 70% and 57%
- Population Hoechst High Intensity Objects (%) [4]: 0% and 1%
- Population Membrane Permeable-Phenotype (%) [4]: 14% and 20%
- Population Mitochondria Different-Phenotype (%) [4]: 2% and 7%
- Population Mitotic Cells (%) [4]: 33% and 32%
- Population Normal (%) [4]: 100% and 98%
- Population Pyknosed Nuclei (%) [4]: 19% and 32%
- Population Tubulin-Different-Phenotype (%) [4]: 90% and 84%
- Total Cell Count [4]: 199 and 219
- Population Apoptotic (%) [5]: 73% and 64%
- Population Fragmented Nuclei (%) [5]: 13% and 11%
- Population Healthy Nuclei (%) [5]: 65% and 67%
- Population Hoechst High Intensity Objects (%) [5]: 0%
- Population Membrane Permeable-Phenotype (%) [5]: 6% and 9%
- Population Mitochondria Different-Phenotype (%) [5]: 1% and 2%
- Population Mitotic Cells (%) [5]: 26% and 35%
- Population Normal (%) [5]: 100% and 99%
- Population Pyknosed Nuclei (%) [5]: 21% and 20%
- Population Tubulin-Different-Phenotype (%) [5]: 34%
- Total Cell Count [5]: 178 and 191
- Population Apoptotic (%) [6]: 75%
- Population Fragmented Nuclei (%) [6]: 15% and 17%
- Population Healthy Nuclei (%) [6]: 69% and 58%
- Population Hoechst High Intensity Objects (%) [6]: 0% and 1%
- Population Membrane Permeable-Phenotype (%) [6]: 25% and 23%
- Population Mitochondria Different-Phenotype (%) [6]: 1% and 5%
- Population Mitotic Cells (%) [6]: 25%
- Population Normal (%) [6]: 100% and 98%
- Population Pyknosed Nuclei (%) [6]: 15% and 23%
- Population Tubulin-Different-Phenotype (%) [6]: 89% and 83%
- Total Cell Count [6]: 210 and 238
